Assay results taken from ChEMBL document CHEMBL2086241, “Molecular modeling, synthesis and screening of some new 4-thiazolidinone derivatives with promising selective COX-2 inhibitory activity” (Eur J Med Chem, 2012).

Columns and labels:
[1] = molecular target: T1, Prostaglandin G/H synthase 1 (Ovis aries, UniProt P05979); experiment: Inhibition of ovine COX1 assessed as inhibition of PGF2alpha production from PGH2 by enzyme immuno assay
T1 sequence (P05979 whole entry): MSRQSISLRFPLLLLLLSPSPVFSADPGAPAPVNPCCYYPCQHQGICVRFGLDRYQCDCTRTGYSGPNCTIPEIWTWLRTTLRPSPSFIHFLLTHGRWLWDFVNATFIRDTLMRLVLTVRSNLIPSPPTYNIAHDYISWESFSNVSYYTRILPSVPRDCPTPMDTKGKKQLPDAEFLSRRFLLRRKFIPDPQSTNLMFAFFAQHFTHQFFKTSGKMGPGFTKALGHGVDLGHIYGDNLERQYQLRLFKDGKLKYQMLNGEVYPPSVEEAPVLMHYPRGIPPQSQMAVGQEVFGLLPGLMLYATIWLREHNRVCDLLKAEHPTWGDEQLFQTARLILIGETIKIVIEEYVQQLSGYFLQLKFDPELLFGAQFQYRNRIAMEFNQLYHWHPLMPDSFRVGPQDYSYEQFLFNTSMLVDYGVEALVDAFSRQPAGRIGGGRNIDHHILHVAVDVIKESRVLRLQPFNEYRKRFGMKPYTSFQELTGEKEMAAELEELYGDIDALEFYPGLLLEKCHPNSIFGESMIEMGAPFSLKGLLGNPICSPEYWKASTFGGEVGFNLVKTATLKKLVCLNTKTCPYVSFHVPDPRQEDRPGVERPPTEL
How it was run: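 Ovine COX-1 in Tris-HCl buffer, pH 8.0, with heme, preincubated 10 min at 37 °C. Arachidonic acid started the reaction, which was stopped after 2 min with 1 M HCl. PGH₂ was reduced to PGF2α with stannous chloride, and PGF2α was quantified by competitive EIA with an AChE tracer and Ellman's reagent. IC50 came from concentration–inhibition curves, duplicate determinations.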

[2] = molecular target: T2, Prostaglandin G/H synthase 2 (Homo sapiens, UniProt P35354); experiment: Inhibition of human recombinant COX2 assessed as inhibition of PGF2alpha production from PGH2 by enzyme immunoassay
T2 sequence (P35354 whole entry): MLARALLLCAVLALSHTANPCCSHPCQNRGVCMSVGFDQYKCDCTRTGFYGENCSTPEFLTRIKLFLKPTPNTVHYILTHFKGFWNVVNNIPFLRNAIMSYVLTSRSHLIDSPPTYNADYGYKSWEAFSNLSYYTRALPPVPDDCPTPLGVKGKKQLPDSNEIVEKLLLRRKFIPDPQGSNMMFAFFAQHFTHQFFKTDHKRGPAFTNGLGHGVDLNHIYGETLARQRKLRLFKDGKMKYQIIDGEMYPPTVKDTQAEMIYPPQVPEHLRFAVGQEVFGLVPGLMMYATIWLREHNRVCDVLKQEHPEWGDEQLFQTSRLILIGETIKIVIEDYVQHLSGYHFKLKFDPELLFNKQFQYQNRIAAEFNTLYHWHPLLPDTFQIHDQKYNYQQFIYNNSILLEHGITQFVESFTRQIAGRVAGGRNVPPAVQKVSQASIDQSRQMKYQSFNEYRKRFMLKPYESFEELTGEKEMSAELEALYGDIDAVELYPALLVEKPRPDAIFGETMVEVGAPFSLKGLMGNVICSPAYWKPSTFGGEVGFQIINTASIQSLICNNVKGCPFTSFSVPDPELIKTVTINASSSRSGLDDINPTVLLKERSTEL

[3] = Selectivity index, ratio of IC50 for ovine COX1 to IC50 for human recombinant COX2

Row | IC50 [1] [µM] | IC50 [2] [µM] | Ratio IC50 [3] | SMILES
1 | 54.5 | 51.8 | 1.05 | NS(=O)(=O)c1ccc(NN2C(=O)CSC2c2ccc(C(F)(F)F)cc2)cc1 (stereo not given)
2 | 105 | 14.4 | 7.27 | Cc1ccc(C2SCC(=O)N2Nc2ccc(S(C)(=O)=O)cc2)cc1 (stereo not given)
3 | 61.1 | 37.8 | 1.61 | CS(=O)(=O)c1ccc(NN2C(=O)CSC2c2ccc(C(F)(F)F)cc2)cc1 (stereo not given)
4 | 83 | 122 | 0.68 | CS(=O)(=O)c1ccc(NN2C(=O)CSC2c2ccc(Cl)cc2)cc1 (stereo not given)
5 | 85.5 | 24.5 | 3.49 | Cc1ccc(C2SCC(=O)N2Nc2ccc(S(N)(=O)=O)cc2)cc1 (stereo not given)
6 | 63.2 | 20 | 3.16 | CS(=O)(=O)c1ccc(NN2C(=O)CSC2c2ccccc2)cc1 (stereo not given)
7 | 38.9 | 45.5 | 0.85 | NS(=O)(=O)c1ccc(NN2C(=O)CSC2c2ccc(Cl)cc2)cc1 (stereo not given)
8 | 62.7 | 45.4 | 1.38 | CS(=O)(=O)c1ccc(NN2C(=O)CSC2c2ccc(F)cc2)cc1 (stereo not given)
9 | 96.4 | 78.2 | 1.23 | NS(=O)(=O)c1ccc(NN2C(=O)CSC2c2ccccc2)cc1 (stereo not given)
10 | 42.1 | 63 | 0.67 | NS(=O)(=O)c1ccc(NN2C(=O)CSC2c2ccc(F)cc2)cc1 (stereo not given)
